Screens from PubChem.
This is a sample that favours compounds with a hit; in the whole collection about 3.7% have one here.
Arbovirus anti = antivirals against arbovirus infection, primary screen, cell-based, full library, 10K replicate subset. arbovirus infection cell-based antiviral screen. 200,000 compounds, 0.37% hits. inhibition, % at 10 µM. AID 1251, 2008; in the data active = inhibition above about 30%
MDM2 E3 inh = MDM2-luciferase reporter signal enhancers, primary screen, MDM2 E3 ligase inhibitor project, cell-based, luminescence, 1536-well. cell-based MDM2 ubiquitination luciferase reporter, 2 h; 0 = plate control, 100 = twice control, blank-subtracted. signal enhancement, % at 5 µM. 210,000 compounds, 0.11% hits. AID 1230, 2008;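 active = signal enhancement of 30% or more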;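 also: luminescence tracks abundance of the self-degrading MDM2-luciferase fusion protein; higher signal means inhibition of MDM2 E3 ligase activity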
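Buffer or medium: Cells held in DMEM | Assay system: Stable mammalian line carrying autodegrading MDM2–luciferase fusion reporter | Quantity: 2000 cells/well | Times: 4 h settle plus 2 h compound, 37 °C | Doses: One concentration, 5 µM, with 0.2% DMSO | Technique: Luminescence with SteadyLite reagent, 15 min at room temperature | Benchmarks: Plate controls and plate blanks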
PKD1 kinase inh = inhibitors of human PKD1 kinase, biochemical, fluorescence polarization | Serine/threonine-protein kinase D1 (Homo sapiens), Q15139 | PKD1 kinase fluorescence polarization assay | inhibition, % (test concentration not listed) | 200,000 compounds, 0.056% hits; in the data active = inhibition above about 50%
ROMK mod = ROMK potassium channel modulators, primary screen, cell-based, thallium flux, MLSMR library; ATP-sensitive inward rectifier potassium channel 1 (Homo sapiens), P48048; Tet-inducible ROMK, thallium flux fluorescence; actives lie on both sides; B-score at 10 µM; 130,000 compounds, 2% hits; AID 1918, 2009;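 active = signal ratio slope over the read window, or its plate-corrected B-score, at least 3 SD from the plate mean, either direction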;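 also: B-score of the F/F0 ratio slope over 7 to 12 s after thallium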
Calpain2 inh = inhibitors of pig calpain II, primary screen, biochemical, fluorogenic peptide substrate, 1536-well; 220,000 compounds, 0.37% hits; inhibition, % at 16 µM; purified calpain II, 30 min;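 active = inhibition above about 50%, limit read from the data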
Cl transport mod = KCC2 cotransporter modulators, thallium flux, primary screen, cell-based, HEK293 KCC2, FluoZin-2 fluorescence, MLSMR. Solute carrier family 12 member 5 (Homo sapiens), Q9H2X9. KCC2 cells, thallium flux FluoZin-2 fluorescence. B-score of Tl+ flux slope (higher = more flux/activation; lower = inhibition) at 10 µM. 190,000 compounds, 2.2% hits. AID 1456, 2008;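 active = thallium flux slope and its plate-corrected score both differing from the plate sample mean at a set confidence after two filtering rounds, in either direction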;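 also: slope of fluorescence scaled to starting intensity during 10 to 20 s after thallium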
KCC2 secondary = KCC2 modulators in sodium-free buffer, confirmation, cell-based, HEK293 KCC2, thallium flux, secondary assay; shares compounds with Cl transport mod; AID 1713, 2009; 3,700 compounds, 15% hits; FluoZin2 fluorescence; hits give high values; normalised thallium flux (F/F0 slope) at 10 µM;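 active = thallium flux slope above the same plate's solvent-only control mean plus 3 SD; inconclusive = the two replicate wells disagree; inactive = no significant difference from solvent-only control wells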
KCC2 bumet counter = thallium flux persisting under bumetanide in KCC2 cells, confirmation, counter-screen for KCC2 modulator project, cell-based, HEK293 KCC2, FluoZin2, secondary assay 3 | shares compounds with Cl transport mod | HEK293-KCC2 + bumetanide/ouabain; hits give high values | normalized thallium flux at 10 µM | 3,700 compounds, 49% hits;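 active = thallium entry rate above the same plate's blocked-transporter control wells by more than 3 SD; inconclusive = the two repeat wells disagree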;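 also: raw slope of fluorescence over initial fluorescence between 10 and 20 s after thallium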
KCC2 secondary2 = KCC2 modulators without ouabain present, confirmation, cell-based, HEK293 KCC2, thallium flux, FluoZin2, secondary assay 2; shares compounds with Cl transport mod; thallium flux FluoZin2 fluorescence; actives lie on both sides; F/F0 rise rate, 10–20 s post-thallium; normalized thallium flux at 10 µM; 3,700 compounds, 23% hits; AID 1715, 2009;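 active = thallium flux slope more than 3 SD above or below the plate's solvent-only control mean, mostly below; inconclusive = the two repeat wells disagreed; inactive = no significant shift from solvent-only controls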;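 also: raw slope with 0.1% DMSO as baseline and bumetanide as block control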
HEK counter1 = thallium flux modulation in parental HEK cells, confirmation, counter-screen for KCC2 modulator project, cell-based, counterscreen 1 | shares compounds with Cl transport mod | HEK293 parental cells, thallium flux FluoZin2, ouabain; baseline-ratio fluorescence slope, 10–20 s after thallium | thallium flux rate (normalised fluorescence) at 10 µM | 3,700 compounds, 46% hits | AID 1716, 2009;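 active = thallium flux rate significantly above the same plate's solvent-only control wells, beyond their mean plus 3 SD; inconclusive = the two replicate wells gave conflicting results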
KCC2 retest ouab = KCC2 inhibitors and activators, ouabain retest, confirmation, HEK-KCC2 cells. shares compounds with Cl transport mod. raw Tl+ flux slope (below DMSO = inhibition, above = activation) at 10 µM. HEK293-KCC2, thallium flux FluoZin2 fluorescence; bidirectional: low = inhibitor, high = activator. 3,700 compounds, 48% hits;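 active = thallium flux slope beyond 3 SD from same-plate DMSO control mean in most replicates, usually higher, sometimes lower; inconclusive = repeat tests gave conflicting results; inactive = no significant difference from controls in most replicates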;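 also: slope of initial-normalized fluorescence between seconds 10 and 20 after thallium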
HEK counter2 = native HEK Tl+ uptake effects, second counter-screen – HEK cells, counterscreen 2, counter-screen for KCC2 modulator project, confirmation; shares compounds with Cl transport mod; AID 1718, 2009; thallium flux slope at 10 µM; 3,700 compounds, 33% hits; HEK293 parental, thallium flux FluoZin-2 fluorescence slope;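 active = thallium flux slope above the same plate's solvent-control mean plus 3 SD in both duplicate wells; inconclusive = duplicate wells that disagreed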;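 also: run without ouabain in cells lacking the KCC2 cotransporter; slope of fluorescence scaled to its starting value between 10 and 20 s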
An asterisk follows results filed as active; ? = inconclusive; nt = not tested or not shown.

SMILES	Arbovirus anti	MDM2 E3 inh	PKD1 kinase inh	ROMK mod	Calpain2 inh	Cl transport mod	KCC2 secondary	KCC2 bumet counter	KCC2 secondary2	HEK counter1	KCC2 retest ouab	HEK counter2
S=c1[nH]nc(C2CCCCC2)n1/N=C/c1cccs1	10.4	-9.0	-3.6	nt	-11.9	6.07*	0.0131*	0.0645*	0.0328	0.0232*	?	?
CCCN1C(=O)/C(=C/c2ccc(C)o2)NC1=S	0.3	-3.0	-3.4	0.101	-23.8	82.7*	0.0216*	0.12*	?	0.0495*	0.0846*	0.0178*
Cc1cccc(NC(=S)N/N=C(\c2ccccc2)C(C)C)c1	0.3	-6.4	-1.7	-0.144	24.5	32.7*	0.00592	0.0602*	0.0503*	0.0398*	0.0551*	0.0359*
Cc1ccc(-c2c[nH]c(=S)n2-c2ccccc2)cc1	-3.1	-23.6	-6.5	0.627	34.4	7.28*	0.012	0.0226*	0.0372	?	?	?
CCN(CC)CC(=O)N1c2ccccc2Oc2c(c(=O)n(C)c(=O)n2C)C1c1cccc([N+](=O)[O-])c1 (stereo unspecified)	nt	-8.4	nt	-1.06	11.1	-0.243	nt	nt	nt	nt	nt	nt
Cn1c(C(=O)OC(C(=O)NC2CCCC2)c2cccnc2)cc2sccc21 (stereo unspecified)	-19.9	-15.3	-1.0	nt	17.5	-2.72*	0.00833	0.00625	0.028	0.0075	0.0448*	0.011*
Cc1ccc2c(c1)c1c(n2CC(O)Cn2c(C)nc3ccccc32)/C(=N\O)CCC1 (stereo unspecified)	-33.3	-7.0	4.7	nt	-34.3	-0.629	nt	nt	nt	nt	nt	nt
CCOc1ccc2nc(N3C(=O)CNC3=S)sc2c1	nt	-28.6	nt	-0.531	16.0	9.96*	0.014*	0.0306*	0.0312	0.0139*	0.0255*	0.0123*
CNC(=O)NC(=O)COC(=O)c1ccc(-n2c(C)ccc2C)cc1	-2.0	-7.5	7.4	nt	-2.1	0.573	nt	nt	nt	nt	nt	nt
C/C(=N\NC(=S)NCCc1ccccc1)c1cccc(Br)c1	-6.8	-9.2	-3.6	1.2	-9.0	-0.168	nt	nt	nt	nt	nt	nt
CC(NCc1ccc(F)cc1)C(=O)Nc1cc(S(=O)(=O)N2CCCCC2)ccc1Cl (stereo unspecified)	12.7	-8.0	8.4	0.92	23.1	-4.74*	0.0105	0.00803*	?	0.00645	0.0158*	0.0103
CCN1C(=O)N/C(=C/c2ccc(C)o2)C1=O	1.2	0.3	-4.0	0.00747	-16.1	-0.101	nt	nt	nt	nt	nt	nt
COc1cccc(F)c1C(C[N+](=O)[O-])c1c(N)n(C)c(=O)n(C)c1=O (stereo unspecified)	nt	-4.9	nt	-0.118	-15.2	-0.778	nt	nt	nt	nt	nt	nt
CCOC(=O)c1cnc(SC2CC(=O)N(c3ccccc3)C2=O)nc1N (stereo unspecified)	-0.6	-4.1	6.1	nt	-6.2	nt	nt	nt	nt	nt	nt	nt
Cc1ccc2c(c1)C(c1ccc(O)cc1)(c1ccc(O)cc1)C(=O)N2C	0.4	-12.7	5.2	0.604	8.1	3.71*	0.0112	0.00694	0.0314	0.00731	0.0359	?
CCOC(=O)C1CCN(C(c2cc3c(C)ccc(C)c3[nH]c2=O)c2nnnn2C2CCCCC2)CC1 (stereo unspecified)	-11.6	-23.9	-2.6	-1.33	-67.0	nt	nt	nt	nt	nt	nt	nt
COc1cccc(CNC(=O)Cn2cccc2)c1	0.4	-13.8	-10.0	-0.281	-10.3	9.55*	0.00898	0.00513	0.0383	0.00459	0.0211	0.0109
CC(C)(C)NC(=O)NC(=O)COC(=O)CNC(=O)c1cccc(F)c1	9.7	-2.6	8.0	-0.724	17.3	nt	nt	nt	nt	nt	nt	nt
COc1c(C)cc(C(=O)C2CCCN(C(=O)c3cccc(F)c3)C2)cc1C (stereo unspecified)	4.5	-25.9	4.1	0.152	-6.5	-0.165	nt	nt	nt	nt	nt	nt
Cc1oc(-c2ccc(Cl)cc2)nc1CN1CCCC(C(=O)NCc2ccccn2)C1 (stereo unspecified)	1.7	0.7	-3.1	-0.294	-6.6	-0.176	nt	nt	nt	nt	nt	nt
CCOC(=O)C1=C2NC(=O)c3ccccc3N2C(=O)C1	19.5	-13.8	-7.3	0.294	-14.2	40.2*	0.0142*	0.0908*	0.0369	0.0367*	0.0693*	0.018*
CCCOc1ccc(-c2nc(OCC)c3ccccc3n2)cc1	-2.5	nt	6.6	-0.0402	-49.0	nt	nt	nt	nt	nt	nt	nt
O=C(c1sc2cc([N+](=O)[O-])ccc2c1Cl)N1CCCCC1	-6.8	-6.9	-10.5	nt	25.1	-0.853	nt	nt	nt	nt	nt	nt
O=C(CSc1nc(-c2ccccc2)nc2ccccc12)Nc1cccc(C(=O)O)c1	10.1	-0.3	8.9	2.19	-70.7	7.42*	0.00629	0.0141*	0.034	0.0152*	0.025*	0.0166*
O=C(Nc1nc(-c2ccccc2)cs1)C1COc2ccccc2O1 (stereo unspecified)	8.6	-1.7	-3.0	-0.19	6.9	0.169	nt	nt	nt	nt	nt	nt
CC1CCCN(S(=O)(=O)c2ccc(NC(=O)CCN3C(=O)c4ccccc4C3=O)cc2)C1 (stereo unspecified)	-1.0	-4.0	-14.7	nt	20.6	0.023	0.00973	?	0.0331	0.00777	0.0205	0.0109
CCC(=O)NC(=S)NNC(=O)c1ccc(OC)cc1	-20.1	-8.2	5.9	nt	8.5	1.02	nt	nt	nt	nt	nt	nt
